# HSP90 refold inh: inhibitors of HSP90 luciferase refolding in rabbit reticulocyte lysate; luciferase refolding luminescence, 3 h; inhibition, % at 5.6 µM; 290,000 tested, 0.91% active;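 active = inhibition above the screen-wide mean plus 3 SD, computed separately per campaign, cut at about 16% in these data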;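 also: inhibitors lower the luminescence because luciferase stays unfolded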
# DNA FID counter-1: displaces DNA intercalator in HCV helicase counter-screen; DNA fluorescent intercalator displacement, fluorescence; inhibition, % at 7.9 µM; 290,000 tested, 0.17% active; AID 1845;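 also: higher means more ethidium bromide displaced from hairpin DNA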
# HSF1 inhib: HSF1 inhibition; NIH3T3-HGL HSE-luciferase, MG132-induced, luminescence 8 h; hits give low values; 300,000 tested, 0.77% active; activity change, negative = inhibition, % at 7.5 µM (by protocol);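 active = more than half of replicate wells show activity change below -50%, luminescence cut by over half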;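 also: luciferase reports HSF-1 transcriptional activity via heat shock element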
# HSF1 activator: increases HSF-1 driven luciferase reporter signal; activation, % at 9 µM; 300,000 tested, 1.7% active; AID 504408; NIH3T3-HGL HSF-1 luciferase reporter, MG132, 8 h; 100% = twice DMSO control signal;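 active = mean replicate activation of at least 50% with a set share of replicates each reaching 50%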
# HCV NS3 hel inh: HCV NS3 helicase inhibition; NS3 helicase DNA unwinding, Cy5 molecular beacon fluorescence; inhibition, % at 10.9 µM; 290,000 tested, 0.56% active;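 active = inhibition above the mean of all tested compounds plus 3 SD, set per campaign, cut at about 35% in these data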
#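 Control set: DMSO versus 110 µM thioflavine S; Material: NS3 helicase fragment of HCV; Measured by: Cy5 fluorescence at 0 and 60 min, beacon hairpin quenching; Read-out basis: percent inhibition from t60/t0 fluorescence ratio; Times: reaction time 60 min, 25 °C; Repeats: single replicate; Compound dosing: single dose, 10.9 µM nominal final, DMSO 0.8% final.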
# core dimer inh: HCV core protein dimerization inhibition; TR-FRET GST/Flag-core106 dimerization, 1536-well; inhibition, % at 5 µM; 300,000 tested, 0.33% active;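 active = inhibition above the mean of all tested compounds plus 3 SD, set per screening campaign, cut at about 45% in these data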
#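 System: GST-tagged and Flag-tagged HCV core protein residues 1-106 / Input: core106 proteins, GST 13.5 nM and Flag 17 nM / Buffer or medium: KF-containing HEPES buffer, pH 7.45, DTT, CHAPS, BSA / Probe or stimulus: Eu-anti-GST and XL665-anti-Flag labelled anti-tag antibodies / Schedule: 4 h, 22.5 °C incubation / Technique: TR-FRET 671 and 617 nm emission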
# NS3 helicase cf: confirmation of Hepatitis C virus NS3 helicase inhibitors; shares compounds with HCV NS3 hel inh; NS3 helicase DNA unwinding, Cy5 molecular beacon fluorescence; inhibition, % at 10.9 µM; 1,600 tested, 31% active;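 active = inhibition above the mean of all tested compounds plus 3 SD, cutoff set per campaign, cut at about 36% in these data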
# DNA FID counter-2: intercalator displacement, NS3 helicase counter-screen. shares compounds with HCV NS3 hel inh. DNA fluorescent intercalator displacement, fluorescence. inhibition, % at 7.9 µM. 1,600 tested, 4% active;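 also: higher means more displacement of ethidium bromide from the DNA hairpin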
# DNA FID DR: counter-screen for HCV NS3 helicase inhibitors: DNA intercalator displacement dose response | fluorescent intercalator displacement from DNA, fluorescence | AID 2172 | shares compounds with HCV NS3 hel inh | IC50, µM | 120 tested, under 10 active; call rule not given here
# Hits are given with their value; 0 = inactive; ? = inconclusive; - = not tested or not shown. An excerpt weighted towards active compounds, which were near 3.9% of everything screened. Rule as the data show it, unless noted: active = inhibition above about 37%; inactive = the rest.
SMILES,HSP90 refold inh,DNA FID counter-1,HSF1 inhib,HSF1 activator,HCV NS3 hel inh,core dimer inh,NS3 helicase cf,DNA FID counter-2,others
Cc1ccccc1SCC(=O)OCC(=O)Nc1sccc1C(N)=O,0,0,0,0,0,0,-,-,
Fc1ccccc1/C=N/n1c(COc2ccccc2)n[nH]c1=S,0,0,0,0,50,0,0,0,
O=C(CCN1CCN(Cc2ccccc2)CC1)Nc1cccc(Cl)c1,0,0,0,0,0,0,-,-,
Cc1n[nH]c(=O)n1-c1ccc(C(C)(C)C)cc1,0,0,0,0,0,0,-,-,
Cc1ccccc1N1C(S)=C(C#N)C(=O)NC1c1cccs1 (stereo unspecified),0,0,0,0,67,0,0,0,
CCCn1c(=O)[nH]c(=O)c2c1nc(-c1ccc(OC(F)F)c(OC)c1)n2CCOC,0,0,0,0,0,0,-,-,
O=C(N/N=C/c1ccc2c(c1)OCO2)c1ccc2c(c1)OCO2,0,0,0,0,0,0,-,-,
CCOC(=O)COc1ccc2c(c1)C(=O)CC1(CCCCC1)O2,0,0,0,0,0,0,-,-,
CC(=O)N(C)c1ccc(N=Cc2cc3c(cc2[N+](=O)[O-])OCO3)cc1,-,-,0,0,-,0,-,-,
O=C(Cn1cc(C(=O)COc2ccccc2)c2ccccc21)NCc1ccco1,0,0,-,-,44.0,0,0,0,
Cc1cccc(N2C(=O)C(O)=C(C(=O)c3cccs3)C2c2ccc(C(C)C)cc2)n1 (stereo unspecified),0,0,0,?,55,0,78,0,DNA FID DR=0
CC(=O)c1sc2nc(CSc3nnnn3-c3ccccc3)[nH]c(=O)c2c1C,0,0,0,0,36.5,73.7,0,0,
CSCCC(NC(=O)c1cccc(C)c1)C(=O)Nc1sccc1C(N)=O (stereo unspecified),0,0,0,0,41.0,0,0,0,
N#C/C(=C/c1cc[nH]c1)C(N)=S,0,0,0,0,0,0,-,-,
Cc1ccc(C(=O)N/N=C/c2ccc(-c3ccc(Br)cc3[N+](=O)[O-])o2)o1,0,0,0,0,48,0,0,0,
O=C(Cn1c(NCCCO)nc2ccccc21)c1ccc(Cl)cc1,0,0,0,0,0,0,-,-,
CCN(CC(=O)N1CCC(C(N)=O)CC1)S(=O)(=O)c1ccc(Cl)cc1,0,0,0,0,0,0,-,-,
CCCN(CC#CC(O)(c1ccccc1)c1cccnc1)CCC (stereo unspecified),0,0,0,0,44.6,0,0,0,
COc1cccc(C(=O)N2CCN(C(=O)C3CC3)CC2)c1,0,0,0,0,0,-,-,-,
COc1ccc(CCN=C(NS(=O)(=O)c2ccc(Cl)cc2)c2ccccc2)cc1,0,0,0,0,0,0,-,-,
O=C(NN=C1CCN(Cc2ccccc2)CC1)c1cc2ccccc2cc1O,0,0,0,0,39,0,0,0,
Cc1ccc(S(=O)(=O)/N=C(\c2ccc(Cl)cc2)N2CCOCC2)cc1,0,0,0,0,0,0,-,-,
CSc1ccccc1C(=O)Nc1nc2ccccc2[nH]1,0,0,0,0,0,0,-,-,
Cc1ccc(-c2onc3ccc(Br)cc23)cc1,0,0,0,0,0,0,-,-,
Cc1cc(NC(=O)CC(C)C)c(=O)n(Cc2cccc(F)c2)c1,0,0,0,0,39,0,0,0,
SMILES,HSP90 refold inh,DNA FID counter-1,HSF1 inhib,HSF1 activator,HCV NS3 hel inh,core dimer inh,NS3 helicase cf,DNA FID counter-2,others
O=C(NN1C(=O)/C(=C/C=C/c2ccco2)SC1=S)c1ccncc1,0,0,0,0,40.0,47.2,77.9,0,
O=C(O)CCC(=O)N1N=C(c2c(-c3ccccc3)c3cc(Cl)ccc3[nH]c2=O)CC1c1ccco1 (stereo unspecified),0,0,0,0,41,0,48,0,
CC(O)[C@H]1CNC(=S)N1CCc1cccc(F)c1 (stereo partly specified),-,-,0,0,-,0,-,-,
CC1CCC2C(C1)OS(=O)(=O)NC2(C)C (stereo unspecified),0,0,0,0,41.0,0,0,0,
CCOc1ccc(C(=O)Nc2nnc(S(=O)(=O)N(C)Cc3ccco3)s2)cc1,0,0,0,0,57,0,0,0,
O=C1NC(=S)S/C1=C\c1ccc(SCc2ccccc2)o1,0,0,-,-,47,0,81,0,
CCOC(=O)c1sc2nc3c(SCC(=O)O)cc(C(=O)c4cc(F)ccc4O)cn3c(=O)c2c1C,0,0,0,0,36.2,0,51.6,64.9,
COc1ccc(CNc2cccc3[nH]c(C(F)(F)F)nc23)cc1OC,0,0,0,0,42,0,0,0,
O=C1/C(=C/C=C/c2ccco2)SC(=S)N1c1ccc(O)cc1,0,0,0,0,51.1,74.0,90.8,0,DNA FID DR=0
CC(C)CCN1CCN=C1Nc1ccccc1,0,0,0,0,49.6,0,0,0,
COc1ccc(C(=O)Nc2ccc(-c3ccc(NC(=O)c4ccc(OC)cc4)c(OC)c3)cc2OC)cc1,0,0,0,0,0,0,-,-,
CC1CCCC(C)N1C(=O)CSc1nnc(-c2c[nH]c3ccccc23)o1 (stereo unspecified),0,0,0,0,0,0,-,-,
Cc1ccccc1Cn1nnc(-c2ccc(C(=O)O)cc2)n1,0,0,0,0,0,0,-,-,
C=CCn1c(SCc2nc3sc(C(=O)O)c(C)c3c(=O)[nH]2)nnc1-c1ccccc1,0,0,0,0,40.8,0,0,0,
Cc1ccc(C)c2[nH]c(=O)c(C(c3nnnn3Cc3ccco3)N3CCc4ccccc4C3)cc12 (stereo unspecified),0,0,0,0,39.0,0,0,0,
COc1ccc([N+](=O)[O-])cc1NCc1cccc([N+](=O)[O-])c1,0,0,0,0,41,0,0,0,
COC(=O)c1c(NC(C)=O)sc(C(=O)Nc2ccccc2)c1C,0,0,0,0,0,0,-,-,
CC(=O)NCCNC(=O)c1ccc(Sc2ccccc2)c([N+](=O)[O-])c1,0,0,0,0,0,0,-,-,
Cc1nc([N+](=O)[O-])c(N2CCN(Cc3ccccc3)CC2)n1Cc1ccccc1,0,0,0,0,0,0,-,-,
Cc1nnc(SCC(=O)N(C)C2CCCCC2)s1,0,0,0,0,0,0,-,-,
CN(C)CCCN(Cc1cc2cc3c(cc2[nH]c1=O)OCO3)C(=S)Nc1cccc(Cl)c1,0,0,0,0,0,0,-,-,
Cc1ccc(C(CCN(Cc2ccccc2)C(=O)c2ccco2)c2ccco2)cc1 (stereo unspecified),0,0,0,0,53.9,0,54.8,0,DNA FID DR=0
